According to ChEMBL document CHEMBL1129445 (J Med Chem, 1996):

Key:
[1] = molecular target: T1, Inosine-5'-monophosphate dehydrogenase 2 (Homo sapiens, UniProt P12268); assay: Inhibition of human recombinant inosine monophosphate dehydrogenase type II.
Procedure, shortened: (§1)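 Reactions are run either at pH 7.4 (0.1 M K phosphate, 0.5 M KCl, 3 mM EDTA, 10 μg/mL BSA) or at pH 8.0 (0.1 M Tris-HCl, 0.1 M KCl, 3 mM EDTA, 100 μg/mL BSA). DMSO ≤10%, compounds tested up to 100 μM. IC50 from fit of fractional activity = V0/[(I/IC50)^n + 1].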

Homo sapiens [2] = species on record: Homo sapiens; assay: Inhibition of human Lymphocyte proliferation. The IC50 values were determined by interpolation using cubic spline determination.; type: functional
Procedure, shortened: (§2)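 Human PBMC are isolated on Ficoll from heparinized blood and plated at 2 × 10^5 cells/well in RPMI-1640 with 5% FCS. Cells are stimulated with PHA (10 μg/mL final) and given compound at time 0, at 4-6 concentrations between 0.001 and 20 μM (tested to 10 μM). Cultures run in quadruplicate for 72 h at 37 °C, 7% CO2, with [3H]thymidine (0.5 μCi/well) for the last 6 h. IC50 by cubic-spline interpolation of the means.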

[3] = molecular target: T1, Inosine-5'-monophosphate dehydrogenase 2; assay: Inhibition of human recombinant type II Inosine Monophosphate Dehydrogenase. at pH 8.0
Procedure, shortened: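 Recombinant human type II IMPDH (12.5-25 pmol) in 0.1 M Tris-HCl pH 8.0, 0.1 M KCl, 3 mM EDTA, 100 μg/mL BSA. […] IC50 fitted with a Hill equation, fractional activity = V0/[(I/IC50)^n + 1].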

Homo sapiens [4] = species on record: Homo sapiens; assay: Inhibition of human Lymphocyte proliferation. The IC50 values were determined by interpolation using the cubic spline determination at 10 uM; type: functional; procedure, shortened: as §2
[5] = molecular target: T1, Inosine-5'-monophosphate dehydrogenase 2; assay: Inhibition of human recombinant type II Inosine Monophosphate Dehydrogenase at 100 uM; procedure, shortened: as §1
Mus musculus [6] = assay: % inhibition of Murine plaque forming cells response was measured in Mice at 12.5 mg/kg dose; type: functional
Mus musculus [7] = assay: % inhibition of Murine plaque forming cells response was measured in Mice at 25 mg/kg dose; type: functional
Mus musculus [8] = species on record: Mus musculus; assay: Effective dose was measured in mice as concentration required to inhibit 50% inhibition of Murine PFC response; type: functional
Procedure, shortened: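 Jerne plaque assay in female C3H or CD-1 mice immunized ip with SRBC on day 0, with oral daily dosing over the next 4 days. Splenic PFC per 10^6 WBC counted on day 4. ED50 read graphically from the dose-inhibition data.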

Mus musculus [9] = assay: % inhibition of Murine plaque forming cells response was measured in Mice at 6.25 mg/kg dose; type: functional
[10] = Compound was tested for inhibition of human Lymphocyte proliferation. The IC50 values were determined by interpolation using the cubic spline determination.; type: functional; procedure, shortened: as §2
[11] = molecular target: T1, Inosine-5'-monophosphate dehydrogenase 2; assay: Compound was tested for inhibition of human recombinant type II Inosine Monophosphate Dehydrogenase. (tested to 100 and 10 uM conc); procedure, shortened: as §1
Mus musculus [12] = assay: Tested for the inhibition of murine PFC response at 100 mg/kg dose; type: functional
Homo sapiens [13] = species on record: Homo sapiens; assay: Compound was tested for inhibition of human Lymphocyte proliferation. The IC50 values were determined by interpolation using the cubic spline determination at 10 uM; type: functional; procedure, shortened: as §2
Mus musculus [14] = species on record: Mus musculus; assay: Compound was tested for its % Inhibition of Murine PFC response in Mice; type: functional

COc1c(C/C=C(\C)CCC(=O)O)cc(C#N)c(C)c1C
IC50 [1]: 1.6 µM

C/C(=C\Cc1c(C)c(C)c(C)c([N+](=O)[O-])c1O)CCC(=O)O
IC50 (Homo sapiens [2]): 3.2 µM | IC50 [1]: 0.289 µM

C/C(=C\Cc1c(C)c(C)c(C)c(Cl)c1O)CCC(=O)O
IC50 (Homo sapiens [2]): 0.36 µM | IC50 [1]: 0.0693 µM

COc1c(C)c(C)c(C=O)c(O)c1C/C=C(\C)CCC(=O)O
IC50 (Homo sapiens [2]): 10 µM | IC50 [1]: 1.12 µM

COc1c(C)c2c(c(O)c1C/C=C(\C)CCC(=O)O)C(=O)NC2
IC50 [3]: 0.244 µM | IC50 (Homo sapiens [2]): 1.5 µM

C/C(=C\Cc1c(O)c2c(c(C)c1C(N)=O)COC2=O)CCC(=O)O
IC50 (Homo sapiens [2]): > 10 µM | IC50 [1]: 0.231 µM

COc1c(C)c(C)c(F)c(Cl)c1C/C=C(\C)CCC(=O)O
IC50 (Homo sapiens [4]): > 10 µM | IC50 [5]: 11.8 µM

CCc1c(C)c2c(c(O)c1C/C=C(\C)CCC(=O)O)C(=O)OC2
IC50 (Homo sapiens [2]): 0.057 µM | IC50 [1]: 0.0126 µM | inhibition in vivo at 12.5 mg/kg (Mus musculus [6]): 73% | inhibition in vivo at 25 mg/kg (Mus musculus [7]): 93% | ED50 (Mus musculus [8]): 9 mg/kg | inhibition in vivo at 6.25 mg/kg (Mus musculus [9]): 25%

COc1c(C)c(C)c(Br)c(Cl)c1C/C=C(\C)CCC(=O)O
IC50 (Homo sapiens [4]): > 10 µM | IC50 [5]: 1.04 µM

COc1c(C)c2c(c(O)c1C/C=C(\C)CCC(=O)O)C(=O)OC2C (centres undefined)
IC50 [3]: 0.42 µM | IC50 (Homo sapiens [2]): 0.6 µM

COc1c(C)c2c(c(O)c1C/C=C(\C)CCC(=O)O)C(=O)N(C)C2
IC50 [3]: > 100 µM | IC50 [10]: > 10 µM

CCc1c2c(c(O)c(C/C=C(\C)CCC(=O)O)c1OC)C(=O)OC2
IC50 [3]: 0.41 µM | IC50 (Homo sapiens [2]): 3 µM

COc1c(C/C=C(\C)CCC(=O)O)cc(O)c(C)c1C
IC50 [5]: > 100 µM

C/C(=C\Cc1c(N)cc(C)c(C)c1C)CCC(=O)O
IC50 [1]: 90.8 µM

C/C(=C\Cc1c(O)cc(C)c(C)c1C)CCC(=O)O
IC50 [11]: > 100 µM

COc1c(C/C=C(\C)CCC(=O)O)cc([N+](=O)[O-])c(C)c1C
IC50 (Homo sapiens [2]): 9.5 µM | IC50 [1]: 1.22 µM

COc1c(C)c(C)c(O)c(Cl)c1C/C=C(\C)CCC(=O)O
IC50 (Homo sapiens [4]): > 10 µM | IC50 [5]: 2.88 µM

COc1c(C/C=C(\C)CCC(=O)O)cc(S(C)=O)c(C)c1C (centres undefined)
IC50 (Homo sapiens [4]): > 10 µM | IC50 [5]: > 100 µM

COc1c(C)c(C)c(Cl)c(N)c1C/C=C(\C)CCC(=O)O
IC50 (Homo sapiens [2]): 4.1 µM | IC50 [1]: 0.489 µM | inhibition in vivo at 100 mg/kg (Mus musculus [12]): 42%

C/C(=C\Cc1c(C)c(C)c(C)c(Br)c1O)CCC(=O)O
IC50 (Homo sapiens [2]): 1.65 µM | IC50 [1]: 0.62 µM

C/C(=C\Cc1c(O)c(C)c2c(c1O)C(=O)OC2)CCC(=O)O
IC50 (Homo sapiens [2]): > 10 µM | IC50 [1]: 0.0877 µM

COc1c(C)c(C)c([N+](=O)[O-])c(N)c1C/C=C(\C)CCC(=O)O
IC50 (Homo sapiens [2]): 2.8 µM | IC50 [1]: 0.465 µM

COc1c(C)c(C)c(F)c(F)c1C/C=C(\C)CCC(=O)O
IC50 (Homo sapiens [4]): > 10 µM | IC50 [5]: 1.38 µM

COc1c(C)c(C)cc(Cl)c1C/C=C(\C)CCC(=O)O
IC50 (Homo sapiens [4]): > 10 µM | IC50 [5]: 18.8 µM

COc1c(C)c(C)c(OC)c(C/C=C(\C)CCC(=O)O)c1O
IC50 [1]: 11.9 µM

COc1c(C)c(C)c(/C=N/O)c(O)c1C/C=C(\C)CCC(=O)O
IC50 (Homo sapiens [13]): > 10 µM | IC50 [5]: 11.9 µM

C=Cc1c(C)c2c(c(O)c1C/C=C(\C)CCC(=O)O)C(=O)OC2
IC50 (Homo sapiens [2]): 0.093 µM | IC50 [1]: 0.00851 µM

COc1cc(C/C=C(\C)CCC(=O)O)c(OC)c(C)c1C
IC50 [1]: 50 µM

C/C(=C\Cc1c(O)c2c(c(C)c1C#N)COC2=O)CCC(=O)O
IC50 (Homo sapiens [2]): > 10 µM | IC50 [1]: 15.5 µM

COc1c(C/C=C(\C)CCC(=O)O)c(O)c2c(c1OC)COC2=O
IC50 [3]: 0.126 µM | IC50 (Homo sapiens [2]): 0.13 µM | Inhibition (Mus musculus [14]): 49%

COc1c(C)c(C)c([N+](=O)[O-])c(Cl)c1C/C=C(\C)CCC(=O)O
IC50 (Homo sapiens [4]): > 10 µM | IC50 [5]: 1.8 µM

COc1c(C/C=C(\C)CCC(=O)O)cc(Br)c(C)c1C
IC50 (Homo sapiens [4]): > 10 µM | IC50 [5]: 0.795 µM
